Data set [1] has as its system Trypanosoma cruzi. Nature of the data set: Trypanocidal activity against Trypanosoma cruzi IRHOD/CO/2008/SN3 DTU 1 epimastigotes after 48 hrs by resazurin dye based assay. Particulars: IRHOD/CO/2008/SN3 DTU 1, 48 h. In kind it is functional, organism-based. The method in brief:
(§1)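 Exponential-phase epimastigotes were seeded at 5×10^5 mL^-1 with compounds at 100–0.2 µM (DMSO 0.01% v/v) at 28 °C. After 48 h, resazurin was added for another 24 h. SDS was then added and absorbance read at 570 and 600 nm.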
A general note: Alamar Blue is a resazurin reagent that responds to reducing activity.

The subject of another data set is Vero. Nature of the data set: Cytotoxicity against African green monkey Vero cells assessed as reduction in cell viability after 72 hrs by resazurin dye based assay. Particulars: Chlorocebus sabaeus. The method in brief: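 Vero monkey kidney cells grown at 37 °C, 5 % CO2, in RPMI with 10 % heat-inactivated FBS. Seeded at 1.25 × 10^4 mL-1 with compound at 1000 to 1 µM (DMSO 0.01 % v/v). After 48 h, resazurin added for a further 24 h, then SDS. Absorbance read at 570/600 nm. IC50 from triplicates in four separate determinations.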

Data set [2] is described as follows: Selectivity index, ratio of IC50 for African green monkey Vero cells to IC50 for Trypanosoma cruzi TINF/CH/1956/Tulahuen DTU 6 epimastigotes. In kind it is toxicity. Conditions: read-out: Ratio IC50. The method in brief:
(§2)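 SI is Vero IC50 divided by the IC50 for the stated parasite form. For Vero cytotoxicity, cells were seeded at 1.25×10^4 mL^-1 with compounds at 1000–1 µM, incubated 48 h, then given resazurin for a further 24 h (72 h total), with absorbance read at 570/600 nm. Triplicate, four determinations.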

A short description of data set [3]: Selectivity index, ratio of IC50 for African green monkey Vero cells to IC50 for Trypanosoma cruzi IRHOD/CO/2008/SN3 DTU 1 epimastigotes. In kind it is toxicity. Conditions: read-out: Ratio IC50. The method in brief: as §2
Data set [4] has as its system Trypanosoma cruzi. In words: Trypanocidal activity against Trypanosoma cruzi MHOM/Pe/2011/Arequipa DTU 5 epimastigotes after 48 hrs by resazurin dye based assay. In kind it is functional, organism-based. Particulars: MHOM/Pe/2011/Arequipa DTU 5, 48 h. An outline of the steps: as §1
Data set [5] has as its system Trypanosoma cruzi. In words: Trypanocidal activity against Trypanosoma cruzi TINF/CH/1956/Tulahuen DTU 6 epimastigotes after 48 hrs by resazurin dye based assay. In kind it is functional, organism-based. Conditions: TINF/CH/1956/Tulahuen DTU 6, 48 h. The method in brief:
as §1

Data set [6] is described as follows: Selectivity index, ratio of IC50 for African green monkey Vero cells to IC50 for Trypanosoma cruzi MHOM/Pe/2011/Arequipa DTU 5 epimastigotes. In kind it is toxicity. Conditions: read-out: Ratio IC50. An outline of the steps:
as §2

The term IC50 denotes the concentration that inhibits the measured activity by half. `O=C(CCN1CCN(c2ccc([N+](=O)[O-])cc2)CC1)c1ccc(OC(F)(F)F)cc1`: the IC50 in the data set with Trypanosoma cruzi [1] is 95 µM; with Vero, 93.2 µM; with Trypanosoma cruzi [4] it was 41.1 µM; with Trypanosoma cruzi [5], 52.1 µM. The results for the selectivity ratio in data set [2], in data set [3] and in data set [6] were 1.8, 1 and 2.3, respectively.

In the case of `O=C(CCN1CCN(c2ccc(C(F)(F)F)cc2)CC1)c1ccc(Cl)c(F)c1`, the concentration for half-maximal inhibition (IC50) in the data set on Trypanosoma cruzi [1] is 49.1 µM; in the data set on Vero, 74.3 µM; in the data set with Trypanosoma cruzi [4], 27.6 µM; with Trypanosoma cruzi [5] it was 66.7 µM. Moreover, the figures for the selectivity ratio in data set [2], in data set [3] and in data set [6] were 1.1, 1.5 and 2.7, respectively.

On to `COc1ccc(C(=O)CCN2CCN(Cc3cccc(F)c3)CC2)cc1OC`, for which the IC50 worked out at 48 µM with Trypanosoma cruzi [1], 22.4 µM in the data set on Vero, 49 µM in the data set on Trypanosoma cruzi [4] and 40.8 µM with Trypanosoma cruzi [5]. The selectivity ratio in data set [2] came to 0.6; in data set [3] it was 0.5; in data set [6], 0.5.

As to `O=C(CCN1CCN(c2ccc([N+](=O)[O-])cc2)CC1)c1ccc(Br)cc1`, the IC50 in the data set with Trypanosoma cruzi [1] turned out to be 39.7 µM; in the data set on Vero, 79.8 µM; in the data set on Trypanosoma cruzi [4], 27.2 µM; with Trypanosoma cruzi [5] it was 46.2 µM. The selectivity ratio in data set [2] stood at 1.7; in data set [3], 2; in data set [6], 2.9.

As for `O=C(CCN1CCN(c2ccc(C(F)(F)F)cc2)CC1)c1ccc(OC(F)(F)F)cc1`, the IC50 with Trypanosoma cruzi [1] amounted to 38.4 µM; in the data set on Vero it was 64.9 µM; in the data set with Trypanosoma cruzi [4] it was 51.2 µM; in the data set on Trypanosoma cruzi [5] it was 86.3 µM. Also, the values for the selectivity ratio in data set [2], in data set [3] and in data set [6] were 0.8, 1.7 and 1.3, respectively.

As for `O=C(CCN1CCN(c2ccc(C(F)(F)F)cc2)CC1)c1ccc(F)c(Br)c1`, the half-maximal inhibitory concentration (IC50) in the data set on Trypanosoma cruzi [1] is 20.8 µM; in the data set on Vero, 66.8 µM; in the data set with Trypanosoma cruzi [4], 46.6 µM; with Trypanosoma cruzi [5] it was 25.6 µM. For the same compound, the selectivity ratio is 2.6 in data set [2], 3.2 in data set [3] and 1.4 in data set [6].

As for `O=C(CCN1CCN(c2ccccc2F)CC1)c1ccc(F)cc1`, the IC50 was 52.6 µM in the data set on Trypanosoma cruzi [1], 49.5 µM in the data set with Vero, 37.9 µM with Trypanosoma cruzi [4] and 53.5 µM in the data set with Trypanosoma cruzi [5]. For the same compound, the selectivity ratio amounted to 0.9 in data set [2], 0.9 in data set [3] and 1.3 in data set [6].

Regarding `O=C(CCN1CCN(c2ccc(Cl)cc2)CC1)c1ccc(Cl)c(F)c1`, the half-inhibitory concentration (IC50) with Trypanosoma cruzi [1] is 51.6 µM; with Vero it was 175 µM; in the data set with Trypanosoma cruzi [4], 42 µM; in the data set with Trypanosoma cruzi [5] it was 55.5 µM. Moreover, the values for the selectivity ratio in data set [2], in data set [3] and in data set [6] were 3.2, 3.4 and 4.2, respectively.

Consider `O=C(CCN1CCN(c2ccc(Cl)cc2)CC1)c1ccc(F)c(Br)c1`, for which the IC50 in the data set with Trypanosoma cruzi [1] was determined as 35.1 µM; in the data set with Vero, 206 µM; in the data set on Trypanosoma cruzi [4], 26.6 µM; with Trypanosoma cruzi [5] it was 30.6 µM. In addition, the figures for the selectivity ratio in data set [2], in data set [3] and in data set [6] were 6.7, 5.9 and 7.7, respectively.

Turning to `COc1ccccc1N1CCN(CCC(=O)c2ccc(F)cc2)CC1`, the IC50 amounted to 40.5 µM in the data set with Trypanosoma cruzi [1], 24 µM in the data set with Vero, 58.3 µM in the data set with Trypanosoma cruzi [4] and 45.6 µM in the data set with Trypanosoma cruzi [5]. Moreover, the selectivity ratio is 0.5 in data set [2], 0.6 in data set [3] and 0.4 in data set [6].

In the case of `O=C(CCN1CCN(c2ccc([N+](=O)[O-])cc2)CC1)c1ccc(C(F)(F)F)cc1`, the IC50 with Trypanosoma cruzi [1] came out at 20 µM; with Vero it was 75.7 µM; with Trypanosoma cruzi [4] it was 13.5 µM; in the data set with Trypanosoma cruzi [5] it was 15.1 µM. Further, the selectivity ratio in data set [2] was 5; in data set [3], 3.8; in data set [6], 5.6.

In the case of `O=C(CCN1CCN(c2ccc(C(F)(F)F)cc2)CC1)c1ccc(F)c(F)c1`, the IC50 in the data set with Trypanosoma cruzi [1] was determined as 28.8 µM; with Vero, 14 µM; in the data set with Trypanosoma cruzi [4] it was 33.4 µM; in the data set with Trypanosoma cruzi [5], 54.1 µM. Further, the selectivity ratio in data set [2] amounted to 0.3; in data set [3] it was 0.5; in data set [6] it was 0.4.

Consider `O=C(CCN1CCN(c2ccc(C(F)(F)F)cc2)CC1)c1ccc(C(F)(F)F)cc1`, for which the 50% inhibitory concentration (IC50) was determined as 34.7 µM in the data set on Trypanosoma cruzi [1], 49.2 µM with Vero, 24.3 µM in the data set on Trypanosoma cruzi [4] and 43 µM in the data set with Trypanosoma cruzi [5]. For the same compound, the figures for the selectivity ratio in data set [2], in data set [3] and in data set [6] were 1.1, 1.4 and 2, respectively.

Turning to `O=C(CCN1CCN(c2ccc(C(F)(F)F)cc2)CC1)c1ccc(F)c(Cl)c1`, the concentration for half-maximal inhibition (IC50) in the data set with Trypanosoma cruzi [1] was 45 µM; with Vero, 74.5 µM; in the data set on Trypanosoma cruzi [4], 21.6 µM; in the data set on Trypanosoma cruzi [5], 29 µM. Further, the values for the selectivity ratio in data set [2], in data set [3] and in data set [6] were 2.6, 1.7 and 3.4, respectively.

`O=C(CCN1CCN(c2ccc([N+](=O)[O-])cc2)CC1)c1ccc(F)c(F)c1`: the concentration for half-maximal inhibition (IC50) is 160 µM in the data set with Trypanosoma cruzi [1], 122 µM with Vero, 85.2 µM with Trypanosoma cruzi [4] and 53.1 µM with Trypanosoma cruzi [5]. The figures for the selectivity ratio in data set [2], in data set [3] and in data set [6] were 2.3, 0.8 and 1.4, respectively.

As for `O=C(CCN1CCN(c2ccc(F)cc2)CC1)c1ccccc1`, the IC50 stood at 32.9 µM in the data set on Trypanosoma cruzi [1], 13.4 µM in the data set with Vero, 65.7 µM with Trypanosoma cruzi [4] and 94.1 µM in the data set on Trypanosoma cruzi [5]. For the same compound, the selectivity ratio in data set [2] came to 0.1; in data set [3] it was 0.4; in data set [6], 0.2.

Consider `O=C(CCN1CCN(c2ccc([N+](=O)[O-])cc2)CC1)c1ccc(F)c(Cl)c1`, for which the IC50 amounted to 51 µM with Trypanosoma cruzi [1], 116 µM with Vero, 34.2 µM with Trypanosoma cruzi [4] and 41.5 µM in the data set with Trypanosoma cruzi [5]. The selectivity ratio in data set [2] is 2.8; in data set [3] it was 2.3; in data set [6] it was 3.4.

Turning to `Cc1ccc(C(=O)CCN2CCN(c3ccc(Cl)cc3)CC2)cc1`, the concentration for half-maximal inhibition (IC50) with Trypanosoma cruzi [1] was 26 µM; in the data set on Vero, 184 µM; in the data set on Trypanosoma cruzi [4], 31.7 µM; in the data set with Trypanosoma cruzi [5], 29.5 µM. Moreover, the selectivity ratio in data set [2] came to 6.2; in data set [3], 7.1; in data set [6] it was 5.8.

With `COc1ccc(C(=O)CCN2CCN(c3ccc(F)cc3)CC2)cc1OC`, the half-maximal inhibitory concentration (IC50) in the data set with Trypanosoma cruzi [1] is 61.5 µM; in the data set on Vero, 175 µM; in the data set on Trypanosoma cruzi [4] it was 154 µM; in the data set with Trypanosoma cruzi [5], 103 µM. Moreover, the results for the selectivity ratio in data set [2], in data set [3] and in data set [6] were 1.7, 2.8 and 1.1, respectively.

With `O=C(CCN1CCN(c2ccc(F)cc2)CC1)c1ccc(F)c(Br)c1`, the 50% inhibitory concentration (IC50) with Trypanosoma cruzi [1] worked out at 42.4 µM; with Vero, 352 µM; in the data set with Trypanosoma cruzi [4] it was 38.8 µM; in the data set on Trypanosoma cruzi [5] it was 41.4 µM. The figures for the selectivity ratio in data set [2], in data set [3] and in data set [6] were 8.5, 8.3 and 9.1, respectively.

Take `O=C(CCN1CCN(c2ccc(Cl)cc2)CC1)c1ccc(F)c(F)c1`: the IC50 in the data set on Trypanosoma cruzi [1] is 13.7 µM; in the data set on Vero it was 86.2 µM; in the data set with Trypanosoma cruzi [4], 15.4 µM; in the data set with Trypanosoma cruzi [5], 46.2 µM. Further, the selectivity ratio in data set [2] came out at 1.9; in data set [3] it was 6.3; in data set [6] it was 5.6.

As for `O=C(CCN1CCN(c2ccc(Cl)cc2)CC1)c1ccc(OC(F)(F)F)cc1`, the IC50 in the data set on Trypanosoma cruzi [1] turned out to be 34.1 µM; in the data set with Vero it was 95.6 µM; with Trypanosoma cruzi [4], 42.2 µM; with Trypanosoma cruzi [5] it was 61.8 µM. Further, the selectivity ratio in data set [2] turned out to be 1.5; in data set [3], 2.8; in data set [6], 2.3.

As to `O=C(CCN1CCN(c2ccc(F)cc2)CC1)c1ccc(Br)cc1`, the IC50 in the data set with Trypanosoma cruzi [1] was 56.8 µM; in the data set on Vero it was 99.5 µM; in the data set on Trypanosoma cruzi [4] it was 22.5 µM; with Trypanosoma cruzi [5] it was 49.5 µM. Moreover, the selectivity ratio in data set [2] came out at 2; in data set [3], 1.8; in data set [6], 4.4.

For the compound `O=C(CCN1CCN(c2ccc(F)cc2)CC1)c1ccc(OC(F)(F)F)cc1`, the concentration for half-maximal inhibition (IC50) worked out at 27.6 µM in the data set on Trypanosoma cruzi [1], 70.3 µM in the data set with Vero, 85.4 µM in the data set with Trypanosoma cruzi [4] and 52.6 µM with Trypanosoma cruzi [5]. The selectivity ratio in data set [2] was 1.3; in data set [3], 2.5; in data set [6], 0.8.

Regarding `O=C(CCN1CCN(c2ccc(Cl)cc2)CC1)c1ccc(Br)cc1`, the half-maximal inhibitory concentration (IC50) in the data set on Trypanosoma cruzi [1] was 26.4 µM; with Vero, 52.1 µM; in the data set on Trypanosoma cruzi [4], 42.5 µM; in the data set with Trypanosoma cruzi [5], 20.9 µM. For the same compound, the selectivity ratio in data set [2] worked out at 2.5; in data set [3], 2; in data set [6] it was 1.2.

Source of the values: ChEMBL document CHEMBL4118256, “Second Generation of Mannich Base-Type Derivatives with in Vivo Activity against Trypanosoma cruzi” (J Med Chem, 2018).
